Data taken from ChEMBL document CHEMBL4706701, “Synthesis and biological activity of selenopsammaplin A and its analogues as antitumor agents with DOT1L inhibitory activity” (Bioorg Med Chem, 2021).
Active and inactive are the calls of the source. The calls are words filed in the database; no cut-off is given here.

Test system: MDA-MB-231
Assay: Antimetastatic activity against human MDA-MB-231 cells xenografted in BALB/c nu mouse assessed as down regulation of H3K79me2 expression in tumor tissue at 5 to 15 mg/kg, ip administered thrice per week for 38 days measured 1 week post last dose by H and E staining based immunohistochemical analysis
Assay type: functional, organism-based
Conditions: dose 5-15 mg/kg, time 45.0 day
Outline: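 Tumors and lungs from orthotopic MDA-MB-231/Luc nude mice (ip dosing three times weekly, 38 days) fixed in 4% PFA, paraffin-embedded, sectioned, antigen-retrieved. Lungs H&E-stained for metastatic cells; tumor sections immunostained for Ki67, H3K79me2, E-cadherin, vimentin with HRP detection, hematoxylin counterstain, imaged at 200×.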

How did the Activity turn out when `O=C(NCC[Se][Se]CCNC(=O)/C(Cc1ccccc1)=N/O)/C(Cc1ccccc1)=N/O` was run?
Its Activity is “Active”.
